Measurements published in ChEMBL document CHEMBL3797175, “Discovery of 6-(difluoro(6-(4-fluorophenyl)-[1,2,4]triazolo[4,3-b][1,2,4]triazin-3-yl)methyl)quinoline as a highly potent and selective c-Met inhibitor” (Eur J Med Chem, 2016).
Calls of active or inactive are those of the source. The calls are words filed in the database; no cut-off is given here.

Tests used:
[1] = Tmax in Sprague-Dawley rat at 10 mg/kg, po administered as single dose; type: ADME, organism-based; settings: in vivo
How it was run: (§1)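 Male Sprague-Dawley rats (n=3), single dose. IV 2 mg/kg in 1% DMA/9% Cremophor/90% saline; PO 10 mg/kg in 0.5% CMC-Na. For one compound, IV 10 mg/kg in DMSO/Tween 80/PEG40 and PO 10 mg/kg in 10% DMSO/5% Tween 80/85% saline.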

[2] = target: Hepatocyte growth factor receptor (Canis lupus familiaris) (UniProt Q75ZY9); assay: Inhibition of c-Met in MDCK cells assessed as inhibition of HGF-induced branching morphogenesis at 0.4 to 10 nM after 5 days by microscopic analysis; type: cell-based
Sequence of Hepatocyte growth factor receptor (Canis lupus familiaris) (Q75ZY9 whole entry): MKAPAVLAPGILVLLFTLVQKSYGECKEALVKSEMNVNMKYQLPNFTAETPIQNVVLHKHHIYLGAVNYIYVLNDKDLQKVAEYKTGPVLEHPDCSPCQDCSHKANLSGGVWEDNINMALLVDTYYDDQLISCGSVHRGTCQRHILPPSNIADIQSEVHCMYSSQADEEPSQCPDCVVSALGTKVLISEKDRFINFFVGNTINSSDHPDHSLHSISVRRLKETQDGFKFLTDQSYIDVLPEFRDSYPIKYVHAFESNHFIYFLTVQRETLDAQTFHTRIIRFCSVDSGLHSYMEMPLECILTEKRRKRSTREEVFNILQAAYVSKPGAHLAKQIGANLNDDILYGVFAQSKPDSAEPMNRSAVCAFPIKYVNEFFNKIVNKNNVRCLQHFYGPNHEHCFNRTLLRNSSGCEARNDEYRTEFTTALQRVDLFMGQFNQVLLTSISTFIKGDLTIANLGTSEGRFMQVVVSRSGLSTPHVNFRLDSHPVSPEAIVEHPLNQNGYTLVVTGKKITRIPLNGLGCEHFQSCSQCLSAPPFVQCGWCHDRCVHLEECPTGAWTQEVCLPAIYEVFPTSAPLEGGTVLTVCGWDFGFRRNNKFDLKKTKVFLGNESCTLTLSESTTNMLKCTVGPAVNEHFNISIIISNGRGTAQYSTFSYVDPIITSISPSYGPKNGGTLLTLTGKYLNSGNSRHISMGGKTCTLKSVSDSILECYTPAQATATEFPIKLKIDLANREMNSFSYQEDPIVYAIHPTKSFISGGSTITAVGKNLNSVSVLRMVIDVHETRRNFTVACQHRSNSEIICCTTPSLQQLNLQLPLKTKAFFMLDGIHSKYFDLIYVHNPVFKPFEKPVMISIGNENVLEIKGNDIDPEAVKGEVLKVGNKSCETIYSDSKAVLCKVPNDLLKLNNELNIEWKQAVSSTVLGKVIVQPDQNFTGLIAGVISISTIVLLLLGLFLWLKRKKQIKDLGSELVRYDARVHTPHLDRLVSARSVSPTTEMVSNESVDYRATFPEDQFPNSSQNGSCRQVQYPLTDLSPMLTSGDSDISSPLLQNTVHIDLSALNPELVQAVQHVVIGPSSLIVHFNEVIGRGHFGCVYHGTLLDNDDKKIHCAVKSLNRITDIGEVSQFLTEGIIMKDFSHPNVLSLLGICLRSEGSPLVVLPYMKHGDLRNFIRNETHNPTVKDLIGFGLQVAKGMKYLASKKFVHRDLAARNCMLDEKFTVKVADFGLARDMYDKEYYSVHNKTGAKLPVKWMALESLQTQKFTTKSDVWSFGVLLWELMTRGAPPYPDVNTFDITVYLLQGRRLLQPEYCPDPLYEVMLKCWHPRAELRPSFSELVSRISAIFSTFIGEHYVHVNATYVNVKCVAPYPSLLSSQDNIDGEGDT
How it was run: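 MDCK cells (2×10^4/mL) mixed 1:1 with collagen I and gelled 60 min at 37 °C. HGF (100 ng/mL) added with or without compound at various concentrations in growth medium. Medium renewed every 2 d; branching imaged by microscopy after 5 d. Three independent experiments.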

[3] = Antitumor activity against human EBC1 cells xenografted in athymic nude mouse assessed as tumor growth inhibition at 25 mg/kg, po bid for 21 days measured twice a week during compound dosing relative to control; type: functional; settings: EBC-1, po, 504 h, read-out: TGI
How it was run: (§2)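 Nude mice bearing s.c. tumours. Cells were first grown s.c. to 700–800 mm³, then 1.5 mm³ fragments were transplanted s.c. into the right flank. Mice were randomised at 100–200 mm³ (n=6 treated, n=12 vehicle) and dosed orally twice daily for 21 days. Caliper measurement twice weekly; TV = length×width²/2. TGI taken on the final day versus vehicle; Student's t test.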

[4] = Antitumor activity against human EBC1 cells xenografted in athymic nude mouse assessed as tumor growth inhibition at 6.25 mg/kg, po bid for 21 days measured twice a week during compound dosing relative to control; type: functional; settings: EBC-1, po, 504 h, read-out: TGI; how it was run: as §2
[5] = tested on: Mus musculus; assay: Toxicity in athymic nude mouse xenografted with human EBC1 cells assessed as body weight loss at 6.25 to 25 mg/kg, po bid for 21 days measured twice a week during compound dosing; type: organism-based; settings: in vivo, 504 h
How it was run: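 Nude mice carrying s.c. EBC-1 tumor fragments, randomized at 100–200 mm³ (n=6 treated, n=12 vehicle). Dosed orally twice daily for 21 days. Body weight and caliper tumor volume measured twice weekly.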

[6] = target: Proto-oncogene tyrosine-protein kinase receptor Ret (Homo sapiens) (UniProt P07949); assay: Inhibition of recombinant RET (unknown origin) using poly (Glu, Tyr) 4:1 as substrate at 1000 nM incubated for 60 mins by ELISA relative to control
How it was run: (§3)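 Recombinant tyrosine kinases assayed on wells precoated with poly(Glu,Tyr)4:1 (20 µg/mL). ATP 10 µmol/L in HEPES pH 7.4 buffer with MgCl2, MnCl2, Na3VO4 and DTT; compound in 1% DMSO, 1% DMSO as control. Reaction 60 min at 37 °C. Phosphotyrosine detected with PY99 and HRP anti-mouse, o-phenylenediamine, A490. Inhibition % relative to control; two experiments.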

[7] = Selectivity ratio of IC50 for human NCI-H358 cells to IC50 for human EBC1 cells; type: ADME, cell-based
How it was run: (§4)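 Both IC50s in each ratio come from one proliferation assay. Cells were seeded and exposed the next day to a range of concentrations for 72 h, then read by SRB or MTT. IC50s were fitted by four-parameter concentration–response, with each concentration at least in triplicate and at least 2 experiments. BaF3/TPR-Met is murine pre-B BaF3 transfected with TPR-MET and puromycin-selected.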

[8] = Antiproliferative activity against human Calu3 cells after 72 hrs by SRB or MTT assay; type: functional, cell-based; settings: Calu-3, 72 h
How it was run: (§5)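 Cells seeded, exposed next day to a range of concentrations for 72 h. Growth read by sulforhodamine B or MTT. IC50 from four-parameter concentration-response fit. Each concentration tested at least in triplicate, with at least 2 experiments.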

[9] = tested on: Epidermal growth factor receptor (Homo sapiens), P00533 [L858R,T790M]; assay: Inhibition of EGFR T790M/L858R double mutant (unknown origin) using poly (Glu, Tyr) 4:1 as substrate at 1000 nM incubated for 60 mins by ELISA relative to control; type: protein assay
Sequence of Epidermal growth factor receptor (Homo sapiens), P00533 [L858R,T790M] (P00533 whole entry T790M/L858R, looked up): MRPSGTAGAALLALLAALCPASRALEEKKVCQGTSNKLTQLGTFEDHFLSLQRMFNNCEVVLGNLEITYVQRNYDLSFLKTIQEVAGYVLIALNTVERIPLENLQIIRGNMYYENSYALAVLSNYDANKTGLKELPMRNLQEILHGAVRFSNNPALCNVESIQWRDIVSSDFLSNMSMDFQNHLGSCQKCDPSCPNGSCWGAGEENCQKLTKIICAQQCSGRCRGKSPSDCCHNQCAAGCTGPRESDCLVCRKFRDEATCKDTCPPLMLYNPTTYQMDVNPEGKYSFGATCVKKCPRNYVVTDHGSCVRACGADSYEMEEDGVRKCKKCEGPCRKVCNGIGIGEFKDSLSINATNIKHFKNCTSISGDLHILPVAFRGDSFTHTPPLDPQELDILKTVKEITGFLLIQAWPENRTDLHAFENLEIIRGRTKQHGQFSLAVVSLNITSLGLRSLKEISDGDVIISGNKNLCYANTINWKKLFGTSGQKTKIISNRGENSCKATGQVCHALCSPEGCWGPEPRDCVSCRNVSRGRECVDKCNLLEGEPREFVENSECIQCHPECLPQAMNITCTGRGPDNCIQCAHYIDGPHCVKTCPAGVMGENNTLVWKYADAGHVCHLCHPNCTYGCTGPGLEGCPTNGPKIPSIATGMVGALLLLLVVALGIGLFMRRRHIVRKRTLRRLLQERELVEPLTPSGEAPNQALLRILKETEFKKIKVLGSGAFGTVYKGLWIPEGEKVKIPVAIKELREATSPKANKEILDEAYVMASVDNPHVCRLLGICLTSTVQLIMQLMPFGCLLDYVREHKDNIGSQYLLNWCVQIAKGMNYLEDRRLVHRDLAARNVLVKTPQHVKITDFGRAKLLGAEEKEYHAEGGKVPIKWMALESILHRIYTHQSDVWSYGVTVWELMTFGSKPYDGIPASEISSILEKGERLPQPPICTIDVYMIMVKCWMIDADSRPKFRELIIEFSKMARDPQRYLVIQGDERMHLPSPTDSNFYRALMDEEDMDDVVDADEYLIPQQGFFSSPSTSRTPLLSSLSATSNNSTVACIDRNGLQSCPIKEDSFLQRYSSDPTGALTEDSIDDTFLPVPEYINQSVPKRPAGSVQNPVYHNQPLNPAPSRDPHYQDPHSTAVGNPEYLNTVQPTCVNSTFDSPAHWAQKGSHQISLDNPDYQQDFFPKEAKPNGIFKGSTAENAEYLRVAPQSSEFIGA
How it was run: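 Recombinant kinase, ELISA on a poly(Glu,Tyr)4:1 coat (20 μg/mL). 10 μmol/L ATP in HEPES pH 7.4 with MgCl2, MnCl2, Na3VO4 and DTT; 1% DMSO. Reaction 60 min at 37 °C. Phosphotyrosine detected with PY99 and HRP anti-mouse IgG, o-phenylenediamine substrate, A490. Inhibition % versus DMSO control; two separate experiments.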

[10] = Antitumor activity against human MKN45 cells xenografted in athymic nude mouse assessed as tumor growth inhibition at 6.25 mg/kg, po bid for 21 days measured twice a week during compound dosing relative to control; type: functional; settings: MKN-45, po, 504 h, read-out: TGI; how it was run: as §2
[11] = target: T1, Hepatocyte growth factor receptor (Homo sapiens, UniProt P08581); assay: Inhibition of c-Met in human MKN45 cells assessed as reduction in AKT phosphorylation at Serine 473 at 10 nM after 1 hr by Western blot analysis; type: cell-based; settings: MKN-45
T1 sequence (P08581 whole entry): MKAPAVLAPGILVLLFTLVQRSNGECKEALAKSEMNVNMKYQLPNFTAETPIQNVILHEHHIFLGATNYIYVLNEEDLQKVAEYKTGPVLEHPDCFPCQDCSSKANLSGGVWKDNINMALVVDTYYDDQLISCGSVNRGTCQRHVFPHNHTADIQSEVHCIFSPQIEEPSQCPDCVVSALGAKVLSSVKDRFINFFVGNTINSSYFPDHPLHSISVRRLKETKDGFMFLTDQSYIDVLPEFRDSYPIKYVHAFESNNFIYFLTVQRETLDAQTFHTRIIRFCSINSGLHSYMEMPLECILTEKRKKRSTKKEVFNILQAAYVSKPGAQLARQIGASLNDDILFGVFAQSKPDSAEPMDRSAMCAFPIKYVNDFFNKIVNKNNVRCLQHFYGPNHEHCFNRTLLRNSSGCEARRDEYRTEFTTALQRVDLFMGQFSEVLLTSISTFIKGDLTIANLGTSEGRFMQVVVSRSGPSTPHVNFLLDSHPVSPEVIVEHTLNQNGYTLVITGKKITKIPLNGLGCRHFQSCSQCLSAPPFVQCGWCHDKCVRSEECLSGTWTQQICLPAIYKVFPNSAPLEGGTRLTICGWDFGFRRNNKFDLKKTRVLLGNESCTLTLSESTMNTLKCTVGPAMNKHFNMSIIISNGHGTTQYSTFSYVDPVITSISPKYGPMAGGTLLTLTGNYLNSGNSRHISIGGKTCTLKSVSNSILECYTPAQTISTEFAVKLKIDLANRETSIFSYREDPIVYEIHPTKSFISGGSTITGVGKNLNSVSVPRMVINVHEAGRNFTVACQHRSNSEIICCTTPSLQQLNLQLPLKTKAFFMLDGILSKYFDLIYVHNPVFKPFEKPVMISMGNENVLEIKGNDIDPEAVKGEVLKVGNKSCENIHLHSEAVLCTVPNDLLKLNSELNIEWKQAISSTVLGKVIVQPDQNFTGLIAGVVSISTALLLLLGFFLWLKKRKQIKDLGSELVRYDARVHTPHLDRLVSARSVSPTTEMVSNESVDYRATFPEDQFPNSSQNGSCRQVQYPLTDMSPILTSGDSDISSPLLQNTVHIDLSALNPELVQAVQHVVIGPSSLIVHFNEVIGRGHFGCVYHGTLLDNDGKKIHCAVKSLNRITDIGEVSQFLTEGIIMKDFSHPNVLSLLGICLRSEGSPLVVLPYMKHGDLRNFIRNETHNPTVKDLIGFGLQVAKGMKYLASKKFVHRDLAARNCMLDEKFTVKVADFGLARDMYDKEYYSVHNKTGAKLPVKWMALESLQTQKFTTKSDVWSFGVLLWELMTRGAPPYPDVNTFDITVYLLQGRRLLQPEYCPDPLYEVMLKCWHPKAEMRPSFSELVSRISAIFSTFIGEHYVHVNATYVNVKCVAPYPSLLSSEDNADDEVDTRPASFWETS
How it was run: (§6)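 EBC-1 or MKN45 cells treated with compound 1 h at 37 °C without HGF, then lysed in 1× SDS sample buffer. Lysates run on 10% SDS-PAGE and transferred to nitrocellulose. Probed with antibodies to c-Met, phospho-c-Met, phospho-ERK1/2, phospho-AKT, AKT and GAPDH, then HRP secondary. ECL detection.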

[12] = target: T1, Hepatocyte growth factor receptor; assay: Inhibition of c-Met phosphorylation at Tyrosine 1235 in human MKN45 cells at 10 nM after 1 hr by Western blot analysis; type: cell-based; settings: MKN-45; how it was run: as §6
[13] = Selectivity ratio of IC50 for human PANC1 cells to IC50 for mouse BAF3 cells expressing TPR-MET; type: ADME, cell-based
How it was run: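 Each cell line was seeded in 96-well plates, then exposed the next day to a range of compound concentrations for 72 h. Growth was read by SRB or MTT assay, and IC50 was fitted by a four-parameter concentration-response curve. Each concentration was run at least in triplicate, in at least 2 experiments. BaF3/TPR-Met are murine pre-B BaF3 cells transfected with TPR-MET cDNA and selected in puromycin.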

[14] = Oral bioavailability in Sprague-Dawley rat at 10 mg/kg administered as single dose; type: ADME, organism-based; settings: in vivo; how it was run: as §1
[15] = target: Ephrin type-A receptor 2 (Homo sapiens) (UniProt P29317); assay: Inhibition of recombinant EPHA2 (unknown origin) using poly (Glu, Tyr) 4:1 as substrate at 1000 nM incubated for 60 mins by ELISA relative to control; how it was run: as §3
Sequence of Ephrin type-A receptor 2 (Homo sapiens) (P29317 whole entry): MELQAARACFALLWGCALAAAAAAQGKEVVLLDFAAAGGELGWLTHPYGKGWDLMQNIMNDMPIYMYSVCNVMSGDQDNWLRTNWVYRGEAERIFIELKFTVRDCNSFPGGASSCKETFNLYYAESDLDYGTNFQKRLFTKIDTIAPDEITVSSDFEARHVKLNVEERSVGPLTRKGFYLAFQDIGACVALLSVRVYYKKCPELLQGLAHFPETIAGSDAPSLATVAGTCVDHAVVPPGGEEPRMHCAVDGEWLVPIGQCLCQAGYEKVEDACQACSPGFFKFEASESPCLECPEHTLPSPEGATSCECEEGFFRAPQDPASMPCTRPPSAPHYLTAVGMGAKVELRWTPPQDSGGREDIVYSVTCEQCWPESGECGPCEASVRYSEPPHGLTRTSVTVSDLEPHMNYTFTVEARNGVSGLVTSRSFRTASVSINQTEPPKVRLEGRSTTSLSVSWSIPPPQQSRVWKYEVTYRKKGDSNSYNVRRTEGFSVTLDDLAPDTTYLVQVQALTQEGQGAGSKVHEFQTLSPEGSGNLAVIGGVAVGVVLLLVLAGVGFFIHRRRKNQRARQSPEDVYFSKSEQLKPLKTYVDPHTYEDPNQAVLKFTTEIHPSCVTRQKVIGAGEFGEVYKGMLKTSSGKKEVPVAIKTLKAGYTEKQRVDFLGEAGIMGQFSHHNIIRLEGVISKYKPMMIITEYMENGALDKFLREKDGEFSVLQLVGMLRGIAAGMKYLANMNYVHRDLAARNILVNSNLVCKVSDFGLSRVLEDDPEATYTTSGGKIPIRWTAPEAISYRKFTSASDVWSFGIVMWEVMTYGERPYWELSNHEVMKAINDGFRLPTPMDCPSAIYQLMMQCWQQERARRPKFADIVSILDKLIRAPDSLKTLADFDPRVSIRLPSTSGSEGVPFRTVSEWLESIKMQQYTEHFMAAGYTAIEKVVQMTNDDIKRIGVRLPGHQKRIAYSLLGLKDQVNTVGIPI

[16] = Selectivity ratio of IC50 for human NCI-H292 cells to IC50 for human EBC1 cells; type: ADME, cell-based; how it was run: as §4
[17] = Selectivity ratio of IC50 for human MDA-MB-231 cells to IC50 for human EBC1 cells; type: ADME, cell-based; how it was run: as §4
[18] = Selectivity ratio of IC50 for human MGC803 cells to IC50 for mouse BAF3 cells expressing TPR-MET; type: ADME, cell-based; how it was run: as §4
[19] = Antiproliferative activity against human SPCA1 cells after 72 hrs by SRB or MTT assay; type: functional, cell-based; settings: SPCA1, 72 h; how it was run: as §5
[20] = Selectivity ratio of IC50 for human SNU1 cells to IC50 for mouse BAF3 cells expressing TPR-MET; type: ADME, cell-based

Tmax [1]: 1 h | inhibition [2]: Active | inhibition [6]: 29.9% | inhibition [9]: 28.9% | inhibition [11]: Active | inhibition [12]: Active | bioavailability [14]: 48.3% | inhibition [15]: 6.1%
Compound: Fc1ccc(-c2cnc3nnc(C(F)(F)c4ccc5ncccc5c4)n3n2)cc1
inhibition in vivo at 25 mg/kg [3]: 97.1% | inhibition in vivo at 6.25 mg/kg [4]: 56.9% | Activity [5]: Non-toxic | Ratio IC50 [7]: 10000 | IC50 [8]: > 10 µM | inhibition in vivo at 6.25 mg/kg [10]: 46.8% | Ratio IC50 [13]: 10000 | Ratio IC50 [16]: 10000 | Ratio IC50 [17]: > 10000 | Ratio IC50 [18]: > 10000 | IC50 [19]: > 10 µM | Ratio IC50 [20]: 10000
